Data on 22 molecules can be found in ChEMBL document CHEMBL1921745, “CCR2 receptor antagonists: optimization of biaryl sulfonamides to increase activity in whole blood” (Bioorg Med Chem Lett, 2011).

Series [1] concerns the target T1, C-C chemokine receptor type 2 (Homo sapiens, UniProt P41597). Put plainly: Antagonist activity at CCR2 receptor in human whole blood assessed as inhibition of MCP-1 induced monocyte shape change pretreated for 15 mins before MCP-1 challenge measured after 5 mins by flow cytometry. The format is functional, tissue-based. Particulars: read-out: pA2 (converted). In short, it runs like this:
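Fresh blood from healthy human donors, preincubated 15 minutes with antagonist, then stimulated 5 minutes with a range of MCP-1 concentrations. Samples fixed rapidly and analysed by flow cytometry for increase in monocyte side scatter, plotted against MCP-1 concentration. pA2 derived by comparison with the MCP-1 dose response in vehicle-treated blood.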
Target sequence in this assay (P41597 whole entry): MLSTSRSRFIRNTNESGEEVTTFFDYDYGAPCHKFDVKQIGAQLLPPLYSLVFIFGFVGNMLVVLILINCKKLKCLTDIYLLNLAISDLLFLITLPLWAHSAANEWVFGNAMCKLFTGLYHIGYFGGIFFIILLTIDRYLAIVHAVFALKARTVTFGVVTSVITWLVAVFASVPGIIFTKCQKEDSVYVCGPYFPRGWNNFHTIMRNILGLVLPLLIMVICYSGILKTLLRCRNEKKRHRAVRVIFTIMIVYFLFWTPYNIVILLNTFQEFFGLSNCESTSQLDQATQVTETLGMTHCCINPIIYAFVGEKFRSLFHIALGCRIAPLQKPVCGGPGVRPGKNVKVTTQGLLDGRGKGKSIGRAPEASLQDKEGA
For orientation: Flow cytometry measures light scatter and fluorescence of single cells or particles in a stream.

Series [2] deals with T1, C-C chemokine receptor type 2. Put plainly: Antagonist activity at human CCR2 receptor expressed in CHO cells assessed as inhibition of MCP1-induced [35S]-GTPgammaS binding after 3 hrs. The format is functional, cell-based.
Target sequence in this assay (P41597 whole entry): as above
A short description of series [3]: Cmax in satellite C57BL/6 mouse at 40 mg/kg, po. The format is ADME, organism-based. More on the design: dose 40 mg/kg, route oral. As to conditions: in vivo. In short, it runs like this:
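Female C57Bl/6 satellite mice from the peritonitis study were given 40 mg/kg orally, with blood levels followed over about 7 hours.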

Series [4] in a line: Cmax in rat at 1 mg/kg, iv and 1.5 mg/kg, po. The format is ADME, organism-based. Particulars: in vivo.
A short description of series [5]: Half life in rat at 1 mg/kg, iv and 1.5 mg/kg, po. The format is ADME, organism-based. As to conditions: in vivo.
Series [6] can be described thus: Clearance in rat at 1 mg/kg, iv and 1.5 mg/kg, po. The format is ADME, organism-based. As to conditions: in vivo.
Series [7] addresses Voltage-gated inwardly rectifying potassium channel KCNH2 (Homo sapiens, UniProt Q12809). Put plainly: Inhibition of human ERG.
The target of series [8] is T2, C-C chemokine receptor type 4 (Homo sapiens, UniProt P51679).
T2 sequence (P51679 whole entry): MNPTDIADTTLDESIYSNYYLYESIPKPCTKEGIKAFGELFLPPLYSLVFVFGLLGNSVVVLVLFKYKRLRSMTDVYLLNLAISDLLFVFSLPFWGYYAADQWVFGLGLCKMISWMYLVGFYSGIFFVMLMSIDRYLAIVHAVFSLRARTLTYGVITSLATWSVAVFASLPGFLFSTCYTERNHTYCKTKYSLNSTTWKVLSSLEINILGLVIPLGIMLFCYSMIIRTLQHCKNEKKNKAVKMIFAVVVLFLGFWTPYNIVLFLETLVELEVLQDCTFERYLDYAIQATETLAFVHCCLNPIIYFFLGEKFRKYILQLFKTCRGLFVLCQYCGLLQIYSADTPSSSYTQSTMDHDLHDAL
Put plainly: Antagonist activity at CCR4. The format is functional.

Another series has as its system Mus musculus. Put plainly: Reduction of monocyte recruitment in CCR2 deficient C57BL/6 mouse thioglycolate-induced peritonitis model at 40 mg/kg, po administered 3 hrs before thioglycolate challenge relative to control. The format is functional. More on the design: scale not given: the % may be the effect or the level left. Particulars: in the assay text read “humanized CCR2 knock-in” for “CCR2 deficient”. In short, it runs like this: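 Thioglycolate-induced peritonitis model in humanized CCR2 knock-in mice. Antagonist given orally at 40 mg/kg and monocyte recruitment compared with a vehicle group.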

A short description of series [9]: Volume of distribution at steady state in rat at 1 mg/kg, iv and 1.5 mg/kg, po. The format is ADME, organism-based. Particulars: in vivo, read-out: Vdss.
For series [10], the target named is T3, C-C chemokine receptor type 1 (Homo sapiens, UniProt P32246).
T3 sequence (P32246 whole entry): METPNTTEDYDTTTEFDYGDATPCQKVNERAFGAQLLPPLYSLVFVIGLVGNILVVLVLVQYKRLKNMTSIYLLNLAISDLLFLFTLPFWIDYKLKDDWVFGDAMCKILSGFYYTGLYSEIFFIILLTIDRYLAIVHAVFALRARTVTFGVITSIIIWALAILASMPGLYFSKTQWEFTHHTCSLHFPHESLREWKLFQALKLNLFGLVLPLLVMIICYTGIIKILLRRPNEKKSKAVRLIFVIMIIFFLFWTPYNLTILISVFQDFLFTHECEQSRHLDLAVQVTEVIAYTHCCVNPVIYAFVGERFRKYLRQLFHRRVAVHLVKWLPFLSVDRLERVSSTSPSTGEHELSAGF
Put plainly: Antagonist activity at CCR1. The format is functional.

A short description of series [11]: Oral bioavailability in rat at 1.5 mg/kg. The format is ADME, organism-based. Particulars: in vivo.
Series [12] can be described thus: Lipophilicity, log D of the compound. The format is physicochemical. As to conditions: octanol/water.
Series [13] concerns the target T1, C-C chemokine receptor type 2. Put plainly: Antagonist activity at human CCR2 receptor expressed in CHO cells assessed as inhibition of MCP1-induced [35S]-GTPgammaS binding after 3 hrs in presence of 5% human serum albumin. The format is functional, cell-based. In short, it runs like this: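 GTPγS functional assay at CCR2 run side by side with the HSA-free primary assay. HSA present at 0.2% w/v, described as 5% of physiological concentration.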
Target sequence in this assay (P41597 whole entry): as the sequence (P41597 whole entry) above

Series [14] shares this target. Put plainly: Ratio of IC50 for human CCR2 receptor in presence of 5% human serum to IC50 for human CCR2 receptor.
Target sequence in this assay (P41597 whole entry, looked up): as the sequence (P41597 whole entry) above
Series [15] is described as follows: Oral bioavailability in rat at 2 mg/kg. The format is ADME, organism-based. As to conditions: in vivo.
Series [16] is described as follows: Half life in rat at 1 mg/kg, iv and 2 mg/kg, po. As to conditions: in vivo. The format is ADME, organism-based.
The nature of series [17]: Clearance in rat at 1 mg/kg, iv and 2 mg/kg, po. The format is ADME, organism-based. Particulars: in vivo.
Series [18] is described as follows: Volume of distribution at steady state in rat at 1 mg/kg, iv and 2 mg/kg, po. The format is ADME, organism-based. As to conditions: in vivo, read-out: Vdss.
Series [19] in a line: Cmax in rat at 1 mg/kg, iv and 2 mg/kg, po. The format is ADME, organism-based. As to conditions: in vivo.

Voltage-gated inwardly rectifying potassium channel KCNH2, sequence (Q12809 whole entry): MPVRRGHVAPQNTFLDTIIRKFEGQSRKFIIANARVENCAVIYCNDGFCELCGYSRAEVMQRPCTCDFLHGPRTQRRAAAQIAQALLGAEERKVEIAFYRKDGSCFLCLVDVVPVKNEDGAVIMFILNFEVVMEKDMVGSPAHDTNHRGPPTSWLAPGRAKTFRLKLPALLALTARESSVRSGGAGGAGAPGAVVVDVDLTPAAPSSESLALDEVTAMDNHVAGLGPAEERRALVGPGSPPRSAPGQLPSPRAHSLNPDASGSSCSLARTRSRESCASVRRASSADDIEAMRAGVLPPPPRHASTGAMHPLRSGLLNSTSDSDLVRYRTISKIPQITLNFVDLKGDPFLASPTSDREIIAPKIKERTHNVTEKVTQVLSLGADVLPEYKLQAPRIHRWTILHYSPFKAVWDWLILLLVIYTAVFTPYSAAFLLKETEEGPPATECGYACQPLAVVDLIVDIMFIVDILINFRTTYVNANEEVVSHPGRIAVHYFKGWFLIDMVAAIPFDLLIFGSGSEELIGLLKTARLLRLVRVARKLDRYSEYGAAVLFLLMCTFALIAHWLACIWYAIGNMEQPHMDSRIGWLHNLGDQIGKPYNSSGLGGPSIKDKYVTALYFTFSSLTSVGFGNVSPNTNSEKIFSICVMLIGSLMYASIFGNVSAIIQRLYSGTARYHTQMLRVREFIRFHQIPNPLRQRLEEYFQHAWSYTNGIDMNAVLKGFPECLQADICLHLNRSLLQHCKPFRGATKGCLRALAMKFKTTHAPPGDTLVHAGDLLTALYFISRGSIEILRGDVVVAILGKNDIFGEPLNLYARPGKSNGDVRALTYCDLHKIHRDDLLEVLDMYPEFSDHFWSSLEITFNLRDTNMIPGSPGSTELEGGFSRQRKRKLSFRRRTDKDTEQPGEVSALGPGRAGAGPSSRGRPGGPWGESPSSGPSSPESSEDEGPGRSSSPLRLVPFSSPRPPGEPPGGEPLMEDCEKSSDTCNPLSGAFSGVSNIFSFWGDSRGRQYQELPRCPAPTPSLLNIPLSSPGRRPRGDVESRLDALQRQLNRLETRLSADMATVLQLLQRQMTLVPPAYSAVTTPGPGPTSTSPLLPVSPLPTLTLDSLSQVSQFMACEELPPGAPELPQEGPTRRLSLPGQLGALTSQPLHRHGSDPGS

For `O=C(NCCN1CCCC1)c1ccc(Oc2ccc(Cl)cc2NS(=O)(=O)c2ccc(Cl)c(C(F)(F)F)c2)cc1`, in [1], the Kb is 501 nM. Also, the Ki in series [2] is 2 nM.

As to `COc1cc(Oc2ccc(C(=O)NCCN3CCCCC3)cc2)c(NS(=O)(=O)c2ccc(Cl)c(C(F)(F)F)c2)cc1Cl`, the Kb in series [1] is 398 nM. Besides, in [2], the Ki is 10 nM.

Take `Cc1cc(Oc2ccc(C(=O)NCCN3CCCCC3)cc2)c(NS(=O)(=O)c2ccc(Cl)c(C(F)(F)F)c2)cc1Cl`: the Kb in [1] was 1260 nM. Also, in series [2], the inhibition constant (Ki) was 16 nM.

On to `COc1cc(C(=O)NCCN2CCCC2)ccc1Oc1ccc(Cl)cc1NS(=O)(=O)c1ccc(Cl)c(C(F)(F)F)c1`, for which the Cmax amounted to 1970 ng/mL in series [3] and 652 ng/mL in series [4]. In addition, the Kb in [1] was 251 nM. The half-life in series [5] was 3.9 h. In addition, the Ki in series [2] was 6 nM. The same molecule returned a clearance in [6] of 17 mL/min/kg. The IC50 is 25100 nM in series [7], above 10000 nM in series [8] and above 25100 nM in series [10]. For the same molecule, in the series with Mus musculus, the Activity stood at 56%. Moreover, in series [9], the Vd worked out at 2.7 L/kg. The molecule further gave a bioavailability in [11] of 37%. Further, the logD in [12] amounted to 2.3.

Consider `O=C(NCCN1CCCCC1)c1ccc(Oc2ccc(Cl)cc2NS(=O)(=O)c2ccc(Cl)c(Cl)c2)cc1`, for which the Kb in series [1] is 3160 nM. Also, the Ki in series [2] was determined as 63 nM.

In the case of `Cc1cc(C(=O)NCCN2CCCCC2)ccc1Oc1ccc(Cl)cc1NS(=O)(=O)c1ccc(Cl)c(C(F)(F)F)c1`, the Kb in series [1] was 2510 nM. In addition, the inhibitory constant (Ki) in series [2] amounted to 25 nM.

Turning to `O=C(NCCN1CCCC1)c1ccccc1Oc1ncc(Cl)cc1NS(=O)(=O)c1ccc(Cl)c(Cl)c1`, the Ki in [2] was 631 nM; in [13], 2510 nM. The fold change (FC) in series [14] was found to be 4.

As to `O=C(NCCN1CCCC1)c1cccc(Oc2ncc(Cl)cc2NS(=O)(=O)c2ccc(Cl)c(Cl)c2)c1`, the Ki amounted to 100 nM in series [2] and 1000 nM in series [13]. The fold change (FC) in [14] was found to be 10.

Turning to `O=C(NCCN1CCCCC1)c1ccc(Oc2ccc(Cl)cc2NS(=O)(=O)c2ccc(Cl)c(C(F)(F)F)c2)cc1`, in [1], the Kb is 631 nM. Moreover, the Ki in series [2] amounted to 10 nM.

For the molecule `O=C(NCCN1CCNCC1)c1cccc(Oc2ncc(Cl)cc2NS(=O)(=O)c2ccc(Cl)c(Cl)c2)c1`, the Ki is 200 nM in [2] and 2510 nM in series [13]. Besides, in series [14], the fold change (FC) was found to be 13.

As to `O=C(NCCN1CCCCC1)c1ccccc1Oc1ncc(Cl)cc1NS(=O)(=O)c1ccc(Cl)c(Cl)c1`, the Ki in series [2] amounted to 794 nM; in [13], 1590 nM. Further, the fold change (FC) in series [14] worked out at 2.

`O=C(NCCN1CCC(F)(F)C1)c1ccc(Oc2ccc(Cl)cc2NS(=O)(=O)c2ccc(Cl)c(C(F)(F)F)c2)cc1`: in series [1], the Kb was 3980 nM. Besides, in [2], the Ki amounted to 63 nM.

`O=C(NCCN1CCCCC1)c1cccc(Oc2ncc(Cl)cc2NS(=O)(=O)c2ccc(Cl)c(Cl)c2)c1`: the Ki in series [2] stood at 79 nM; in series [13], 1260 nM. The fold change (FC) in series [14] is 16.

In the case of `O=C(NCCN1CCCC1)c1ccc(Oc2ncc(Cl)cc2NS(=O)(=O)c2ccc(Cl)c(Cl)c2)cc1`, the Ki in series [2] came to 13 nM; in series [13], 63 nM. The fold change (FC) in series [14] turned out to be 5.

As to `Cc1cc(Oc2ccc(C(=O)NCCN3CCCC3)cc2)c(NS(=O)(=O)c2ccc(Cl)c(C(F)(F)F)c2)cc1Cl`, in series [1], the Kb is 398 nM. Also, the Ki in series [2] was determined as 8 nM.

For `O=C(NCCN1CCCCC1)c1ccc(Oc2ncc(Cl)cc2NS(=O)(=O)c2ccc(Cl)c(C(F)(F)F)c2)cc1`, the values for the Cmax in series [3] and in series [19] were 1520 ng/mL and 624 ng/mL, respectively. In addition, the Kb in series [1] was 398 nM. Besides, in series [2], the Ki is 3 nM. The bioavailability in series [15] was determined as 10%. In [16], this molecule showed a half-life of 0.9 h. Also, the clearance in series [17] came out at 39 mL/min/kg. For the same molecule, the Vd in series [18] is 1.9 L/kg. The IC50 in series [8] is above 10000 nM; in series [10], above 25100 nM. The Activity with Mus musculus stood at 54%. The molecule also came in with a logD in series [12] of 3.2.

With `COc1cc(Oc2ccc(C(=O)NCCN3CCCC3)cc2)c(NS(=O)(=O)c2ccc(Cl)c(C(F)(F)F)c2)cc1Cl`, the Kb in series [1] was 398 nM. The Ki in series [2] came out at 4 nM.

On to `Cc1cc(C(=O)NCCN2CCCC2)ccc1Oc1ccc(Cl)cc1NS(=O)(=O)c1ccc(Cl)c(C(F)(F)F)c1`, for which the Kb in [1] is 501 nM. The Ki in [2] amounted to 8 nM.

Regarding `O=C(NCCN1CCCCC1)c1ccc(Oc2ncc(Cl)cc2NS(=O)(=O)c2ccc(Cl)c(Cl)c2)cc1`, in series [1], the Kb is 1580 nM. The Ki in series [2] was 13 nM; in series [13], 20 nM. Moreover, the fold change (FC) in [14] came to 1.5.

As for `COc1cc(C(=O)NCCN2CCCCC2)ccc1Oc1ccc(Cl)cc1NS(=O)(=O)c1ccc(Cl)c(C(F)(F)F)c1`, in [1], the Kb was 1000 nM. For the same molecule, the Ki in [2] amounted to 25 nM.

With `Cc1ncccc1Oc1ncc(Cl)cc1NS(=O)(=O)c1ccc(Cl)c(Cl)c1`, the Ki in series [13] amounted to 1260 nM. Further, the fold change (FC) in series [14] came to 126.

Turning to `O=C(NCCN1CCNCC1)c1ccc(Oc2ncc(Cl)cc2NS(=O)(=O)c2ccc(Cl)c(Cl)c2)cc1`, the Ki in series [2] turned out to be 40 nM; in series [13], 251 nM. Besides, the fold change (FC) in series [14] came out at 6.

Broadly, the Ki is the equilibrium dissociation constant of an inhibitor or competing ligand from its target. Broadly, the Cmax is the maximum level reached in the sampled fluid or tissue. The half-life is the time in which the quantity being followed falls by half. The term IC50 denotes the concentration needed to halve the response being measured. As a reminder, the bioavailability is the share of a dose that reaches the circulation, judged against a reference dose that is usually intravenous. A word on the logD: it is the decadic logarithm of the distribution of all forms, ionised or not, between an organic phase and buffer at a given pH.
